The target in experiment [1] is T1, Cholecystokinin receptor type A (Rattus norvegicus, UniProt P30551).
T1 sequence (P30551 whole entry): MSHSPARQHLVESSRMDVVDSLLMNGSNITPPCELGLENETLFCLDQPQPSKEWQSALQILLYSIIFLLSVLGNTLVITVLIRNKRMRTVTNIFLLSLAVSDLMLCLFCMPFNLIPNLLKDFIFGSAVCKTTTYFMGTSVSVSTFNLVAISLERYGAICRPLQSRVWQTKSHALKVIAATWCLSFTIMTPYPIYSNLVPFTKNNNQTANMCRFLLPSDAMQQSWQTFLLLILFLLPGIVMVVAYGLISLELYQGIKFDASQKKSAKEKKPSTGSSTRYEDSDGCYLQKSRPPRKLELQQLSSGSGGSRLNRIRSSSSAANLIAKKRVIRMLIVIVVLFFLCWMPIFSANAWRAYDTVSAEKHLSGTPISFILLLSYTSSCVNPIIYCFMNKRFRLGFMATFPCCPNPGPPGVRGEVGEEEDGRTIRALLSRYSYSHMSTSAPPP
Nature of the experiment: Inhibition of [3H]pCCK-8 specific binding to cholecystokinin type A receptor in rat pancreas. Summed up:
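Rat pancreas homogenized in Pipes-HCl pH 6.5 with 30 mM MgCl2, centrifuged twice at 50 000g, 10 min, 4 °C. Membranes (0.2 mg protein/tube) incubated with 0.5 nM [3H]pCCK-8, 30 mM MgCl2, bacitracin and SBTI (0.2 mg/mL each), 120 min, 25 °C. Seven test concentrations in triplicate, at least three experiments.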

The species named for a further experiment is Rattus norvegicus. Briefly: Inhibition of amylase release stimulated by CCK-8 (0.1 nM) in dispersed pancreatic acini. Format: functional. In outline: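 Pancreatic acini prepared by collagenase digestion (two 6 min incubations, 37 °C). Acini were suspended in theophylline/BSA-containing buffer and incubated 30 min, 37 °C, under O2 with 0.1 nM CCK-8 and increasing compound concentrations. Released amylase was measured as a percentage of acinar content. IC50 came from linear regression of % inhibition. Three to six experiments in duplicate.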

For experiment [2], the target named is T2, Gastrin/cholecystokinin type B receptor (Rattus norvegicus, UniProt P30553).
T2 sequence (P30553 whole entry): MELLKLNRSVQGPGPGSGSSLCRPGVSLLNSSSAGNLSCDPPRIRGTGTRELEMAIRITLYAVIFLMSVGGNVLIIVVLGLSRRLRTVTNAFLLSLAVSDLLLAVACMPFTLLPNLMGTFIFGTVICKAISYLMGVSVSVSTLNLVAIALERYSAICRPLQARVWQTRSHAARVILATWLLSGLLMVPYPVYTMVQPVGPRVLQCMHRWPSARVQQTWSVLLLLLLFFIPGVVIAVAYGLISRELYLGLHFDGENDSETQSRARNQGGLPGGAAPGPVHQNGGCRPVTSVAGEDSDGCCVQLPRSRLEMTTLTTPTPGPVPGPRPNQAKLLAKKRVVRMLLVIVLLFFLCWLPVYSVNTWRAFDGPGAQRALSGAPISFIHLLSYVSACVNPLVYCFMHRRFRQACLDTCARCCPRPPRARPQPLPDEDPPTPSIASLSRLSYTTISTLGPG
Nature of the experiment: Inhibition of [3H]pCCK-8 specific binding cholecystokinin type B receptor in rat cerebral cortex membranes. Format: cell membranes, Membrane. In outline:
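Rat brain cortex homogenized in 50 mM Tris-HCl pH 7.4 with 5 mM MgCl2, centrifuged twice at 100 000g, 35 min, 4 °C. Membranes (0.45 mg protein/tube) incubated with 1 nM [3H]pCCK-8 plus bacitracin 0.2 mg/mL, 60 min, 25 °C. Seven test concentrations in triplicate, at least three experiments.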

As a reminder, the IC50 is the point on the concentration scale where inhibition reaches its midpoint. The low end stands for higher potency, the high end for lower potency. For the compound `CC(C)(C)OC(=O)N[C@@H](Cc1c[nH]c2ccccc12)C(=O)N[C@H]1CCCN2C(=O)N(C3CCCCC3)C(=O)C[C@H]12`, the results for the IC50 (in experiment [1]; in the experiment filed under Rattus norvegicus; in experiment [2]) were 165 nM, 287 nM and 7160 nM, respectively.

With `C[C@@H](c1ccccc1)N1C(=O)C[C@H]2[C@H](NC(=O)[C@H](Cc3c[nH]c4ccccc34)NC(=O)OC(C)(C)C)CCCN2C1=O`, the values for the IC50 (in experiment [1]; in the experiment listed under Rattus norvegicus; in experiment [2]) were 6.89 nM, 112 nM and greater than 10000 nM, respectively.

Regarding `CC(C)(C)OC(=O)N[C@@H](Cc1c[nH]c2ccccc12)C(=O)N[C@@H]1CCCN2C(=O)N(c3cccc4ccccc34)C(=O)C[C@@H]12`, the IC50 is 0.59 nM in experiment [1], 0.73 nM in the experiment listed under Rattus norvegicus and greater than 10000 nM in experiment [2].

As for `CC(C)(C)OC(=O)N[C@@H](Cc1c[nH]c2ccccc12)C(=O)N[C@H]1CCCN2C(=O)N(c3ccccc3)C(=O)C[C@H]12`, the IC50 in experiment [1] was 628 nM; in the experiment filed under Rattus norvegicus, greater than 1000 nM; in experiment [2], greater than 10000 nM.

(Values after ChEMBL document CHEMBL1134518, “5-(Tryptophyl)amino-1,3-dioxoperhydropyrido[1,2-c]pyrimidine-based potent and selective CCK(1)receptor antagonists: structure-activity relationship studies on the substituent at N2-position” (J Med Chem, 2001).)
